Sampled rows, rich in hits. Any-hit rate of the full collection: about 3.3%.
5HT1a ag: human 5-HT1a receptor agonists, primary screen, cell-based, CHO, Ga15 NFAT-bla reporter; 65,000 compounds, 0.56% hits; activation, % at 10 µM; AID 567, 2006; CHO 5-HT1a Ga15 NFAT-bla reporter, FRET ratio; 0% basal, 100% maximal reference agonist; 5-hydroxytryptamine receptor 1A (Homo sapiens), P08908;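 active means activation above the screen-wide mean activation plus 3 SD, cut at about 19% in these data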
Target sequence (P08908 whole entry, looked up): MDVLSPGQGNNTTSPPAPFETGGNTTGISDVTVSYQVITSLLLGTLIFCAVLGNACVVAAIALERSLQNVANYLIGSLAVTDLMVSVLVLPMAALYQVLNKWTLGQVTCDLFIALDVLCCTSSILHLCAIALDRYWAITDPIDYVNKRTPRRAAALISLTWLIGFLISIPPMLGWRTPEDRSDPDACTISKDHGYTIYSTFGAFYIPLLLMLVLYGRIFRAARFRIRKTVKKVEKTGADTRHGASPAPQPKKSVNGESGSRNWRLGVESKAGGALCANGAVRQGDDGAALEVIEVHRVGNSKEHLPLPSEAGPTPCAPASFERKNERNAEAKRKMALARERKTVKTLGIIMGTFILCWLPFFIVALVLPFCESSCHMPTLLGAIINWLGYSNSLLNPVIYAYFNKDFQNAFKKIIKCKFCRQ
HTR1E antagonist: 5-HT1E receptor antagonists, primary screen, cell-based, HTS; inhibition, % at 6 µM; 65,000 compounds, 0.99% hits; AID 571, 2007; CHO 5-HT1E Ga15 NFAT-bla reporter, FRET, antagonist;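 active means inhibition above a set limit, the mean inhibition across every tested compound plus 3 SD, cut at about 29% in these data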;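 further: signal is the 460 over 535 nm emission ratio of beta-lactamase substrate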
5-HT1A blocker: human 5-HT1a receptor antagonists, primary screen, cell-based, CHO, Ga15 NFAT-bla reporter. inhibition, % at 10 µM. 62,000 compounds, 0.68% hits. CHO 5-HT1a Ga15 NFAT-bla reporter, antagonist mode;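 active means inhibition above the mean of all tested compounds plus 3 SD, cut at about 43% in these data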;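 further: receptor stimulated by 5-CT agonist at 100 nM near EC80; beta-lactamase reporter measured by ratiometric fluorescence of a cleavable substrate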
Jurkat tox 60K: cytotoxicity toward Jurkat T cells, primary screen, cytotoxicity control, cell-based, Jurkat E6.1, 60K MLSMR library; Jurkat E6.1 viability, ATP luminescence, 48 h; inhibition, % at 4 µM; 56,000 compounds, 1.2% hits; AID 463, 2006;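 active means inhibition above the mean inhibition of all tested compounds plus 3 SD, cut at about 28% in these data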
HEK293 NFkB inh: inhibitors of PMA/ionomycin-induced NF-kB reporter, primary screen, antigen receptor NF-kB inhibitor project, cell-based, HEK-293 luciferase reporter, luminescence | 62,000 compounds, 0.21% hits | HEK-293 NF-kB luciferase reporter | inhibition, % at 3 µM;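 active means inhibition above the mean of all tested compounds plus 3 SD, cut at about 40% in these data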
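System: NF-kB luciferase reporter HEK-293 cells | Replication: Single test | Control set: DMSO vs reference inhibitor | Evaluation: % inhibition | Schedule: 1 h pretreatment, 16 h stimulation, 37 °C | Probe or stimulus: PMA with ionomycin | Compound dosing: One dose, 3 µM | Detection: Luciferase luminescence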
5HT1E ag: 5-HT1E receptor agonists, primary screen, cell-based, HTS; CHO 5-HT1E Ga15 NFAT-bla reporter, FRET; 0% DMSO wells, 100% control agonist wells; activation, % at 6 µM; 65,000 compounds, 0.69% hits; 5-hydroxytryptamine receptor 1E (Homo sapiens), P28566;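 active means activation above a set limit, the screen-wide mean activation plus 3 SD, cut at about 8.5% in these data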
Numbers stand for hits; - = inactive; . = no result given.

SMILES	5HT1a ag	HTR1E antagonist	5-HT1A blocker	Jurkat tox 60K	HEK293 NFkB inh	5HT1E ag
CCCCC(=O)Nc1ccc(Cl)cn1	-	-	-	-	-	-
CCc1nnc(NC(=O)CSc2nnc(COc3cccc(C)c3)o2)s1	-	-	-	-	-	-
N#CCCCCN1c2cccc3cccc(c23)S1(=O)=O	-	-	-	-	-	-
CCN(CC)c1nc2n(c(=O)n1)CCN2CC	-	-	-	-	-	-
CCOc1cc(S(=O)(=O)N2CCOCC2)ccc1F	-	-	-	-	-	-
Cc1nc(Nc2ncc3c(n2)CCCC3=O)nc2ccccc12	-	-	.	.	.	-
C=CCN1C(=O)CSC1=Nc1cccc(O)c1	-	-	-	.	-	-
CC(=O)c1cccc(S(=O)(=O)NCC(c2ccco2)N2CCCCC2)c1 (stereo not drawn)	-	-	-	-	-	-
COC(=O)c1ccccc1NC1c2ccccc2C(=O)N1c1cccnc1 (stereo not drawn)	56	-	-	-	-	-
c1ccc(-c2nnc3sc(-c4csc5c4CCCC5)nn23)cc1	-	-	-	-	-	-
Cc1nn(C)c(C)c1S(=O)(=O)N(CC(=O)NCc1cccs1)c1ccc(C(C)C)cc1	-	-	-	-	-	-
COc1ccccc1N1CCN(C(=O)CSc2ncccc2-c2nc3ccccc3[nH]2)CC1	-	-	-	.	-	21.8
CS/C(=N\S(=O)(=O)c1cccs1)NC(=O)CSc1nc2ccccc2s1	-	-	-	-	-	-
CCN(CC)c1ccc(NC(=O)c2cc(OC)cc(OC)c2)c(C)c1	-	42.1	52.0	94.1	-	-
CN(C)CC(C)(C)CNC(=O)C1CCN(Cc2ccccc2O)CC1	-	-	-	-	-	-
COc1ccccc1-n1cnc2cc(NCc3ccco3)ccc21	-	34	-	58	-	-
CCCn1c(CN(C)Cc2ccccc2)nc2c1c(=O)n(C)c(=O)n2C	-	-	-	.	-	-
CCOC(=O)c1oc2cccc(OCC(O)CNC(C)C)c2c1C (stereo not drawn)	-	-	-	-	-	-
COc1ccccc1C1N(c2ccc(Cl)cc2)C(=O)C2CCCN21 (stereo not drawn)	-	-	-	-	-	15.0
Cn1cc(/C(Cc2ccccc2)=N\O)c2ccccc21	-	-	-	58.9	-	56.6
Cc1cc(-n2c(=O)c(C#N)cc3c(=O)n4ccccc4nc32)no1	72.3	-	-	-	-	18.9
CCCCn1c(NC(=O)c2ccccc2Cl)c(C#N)c2nc3ccccc3nc21	26.6	-	-	-	-	-
COc1ccc(C(O)c2nc3ccccc3n2C)cc1OC (stereo not drawn)	-	-	-	54	-	-
CN(C)CCN(Cc1ccccc1)c1ccccn1	-	-	.	.	.	-
CCOc1ccc(OCC)c(NC(=O)CN2CCN(c3cccc(C)c3C)CC2)c1	-	-	-	.	-	28
SMILES	5HT1a ag	HTR1E antagonist	5-HT1A blocker	Jurkat tox 60K	HEK293 NFkB inh	5HT1E ag
O=C(Cn1cnc2c(cnn2-c2ccc(F)cc2)c1=O)NCc1ccco1	-	-	-	55	-	-
CC(C)OCCCNc1ncnc2c1[nH]c1ccccc12	-	-	-	67.3	-	-
CCN(C(=O)c1cc2cc3ccc(C)cc3nc2o1)c1ccc(OC)cc1	-	-	46.4	-	-	-
CC(C)N1CC=C2C(C#N)=C(N)C(C#N)(C#N)C(c3ccccc3)C2C1 (stereo not drawn)	26	-	.	.	.	-
CSc1nnc2c3ccccc3n(CCc3ccccc3)c2n1	-	-	-	37.0	58.4	-
CCOC(=O)CSC1=C(C#N)C(c2ccc(C)o2)CC(=O)N1 (stereo not drawn)	-	42.7	-	99.1	-	-
O=C(O)COc1ccc(-c2nnn(CC(=O)O)n2)cc1	-	-	-	-	-	-
O=C(CSc1ncccc1-c1nc2ccccc2[nH]1)N1CCN(c2ccccc2F)CC1	-	-	-	-	-	8.7
COc1ccc(N2CCN(C(=O)CSc3ncccc3-c3nc4ccccc4[nH]3)CC2)cc1	-	-	-	-	-	-
CCOc1ccc(CCNC(=O)C2CCC(=O)N2C2CCCCC2)cc1OCC (stereo not drawn)	-	-	-	-	-	-
O=C(Nc1ccc(Cl)cc1)N1CCC(c2nc(-c3ccc(F)cc3)no2)CC1	-	-	47	-	-	-
O=C1C2=C(Nc3ccccc3SC2c2ccco2)c2ccccc21 (stereo not drawn)	-	-	70	-	-	-
CCCCN(CC)CCCNC(=O)c1cc2c(=O)n(C)c3ccccc3c2n1C	-	-	-	-	-	17.2
COCCSc1ccccc1C(=O)NCc1ccco1	-	-	-	-	-	-
O=C1N2CN(C(c3ccccc3)c3ccccc3)CN=C2SC1(CO)CO	-	-	-	-	-	-
CCn1c(=O)cc(SCC(=O)NCCN2CCN(Cc3ccccc3)CC2)c2ccccc21	-	-	-	-	-	-
CN1CCc2c(sc3c2c(=O)n(-c2ccccc2)c2nnc(SCc4ccccc4F)n32)C1	-	-	-	-	-	-
O=C(NCCN1CCOCC1)c1cc(S(=O)(=O)NCCCN2CCCC2=O)ccc1Cl	-	-	-	-	-	-
COc1ccc(-c2cc(C(F)(F)F)nc(N3CCCCCC3)n2)cc1	-	-	-	.	-	-
COc1ccccc1N1CCN(C(=O)c2ccc(CS(=O)(=O)c3ccccc3OC)o2)CC1	-	-	-	-	-	-
COc1ccc(C2NC(=O)NC(O)(C(F)(F)F)C2C(=O)c2ccc(C)cc2)cc1 (stereo not drawn)	-	-	-	-	-	-
CCOc1ccccc1C1CC(=O)Nc2cc3c(cc21)OCCO3 (stereo not drawn)	-	64	44	95	-	-
Cc1nn(Cc2ccccc2)c2sc(C(=O)NCc3cccnc3)cc12	39	-	-	-	-	-
Cc1nn(Cc2ccccc2Cl)c(C)c1C(=O)Nc1nnc(C2CC2)s1	-	-	-	47	52	-
CCOc1ccccc1NC(=O)CSc1nnc(-c2ccccc2Cl)n1Cc1ccco1	-	-	-	-	-	-
COc1ccc(OC)c(NC(=O)CSCc2cnn(-c3ccccc3)c2-n2cccc2)c1	-	-	57	-	-	-
O=C(Cn1cccc1C(=O)c1ccccc1)NCc1cccs1	-	-	-	-	-	28.9
CCCCn1c2c(c(=N)c3c1CCC3)CCC2	-	-	-	68.7	-	-
CC1(C)CC(NC(=O)c2coc(=O)c(Br)c2)CC(C)(C)N1	-	-	-	-	-	-
CS(=O)(=O)c1nc(-c2ccccc2)cc(C(F)(F)F)n1	-	64.5	110.3	.	-	-

Screens: PubChem, The Scripps Research Institute Molecular Screening Center
